Converted amounts (≈) assume the structure as drawn. The source made the active and inactive calls. No cut-off for these calls is given here.
Legend:
[1] = tested on: Staphylococcus aureus; experiment: […] activity against methicillin resistant Staphylococcus aureus 700787 after 24 hrs by broth dilution assay; assay type: functional; conditions: Staphylococcus aureus, 700787, 24 h
Procedure, shortened: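 Broth microdilution in microtiter format at a seeding density of 10^3/mL. C. albicans was grown in Sabouraud dextrose broth; S. aureus and P. aeruginosa in cation-supplemented Mueller-Hinton broth. Incubated at 37°C, with growth scored after 24 h. MIC taken as the lowest concentration giving complete growth inhibition.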

[2] = tested on: SNB-19; experiment: Cytotoxicity against human SNB19 cells assessed cell growth; assay type: functional
[3] = tested on: KM12; experiment: Cytotoxicity against human KM12 cells assessed cell growth; assay type: functional
[4] = tested on: Vero; experiment: Cytotoxicity against african green monkey Vero cells; assay type: cell-based; conditions: Chlorocebus sabaeus
Procedure, shortened: (§1)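 IC50 value derived from at least three separate assay runs per sample.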

[5] = tested on: ASPC1; experiment: Cytotoxicity against human AsPC1 cells; assay type: functional, cell-based; procedure, shortened: as §1
[6] = Metabolic satbility in human liver microsomes assessed as compound remaining at 1 uM after 60 min in the presence of NADPH; assay type: ADME, Microsome; conditions: read-out: Stability
[7] = tested on: SF-268; experiment: Cytotoxicity against human SF268 cells assessed cell growth; assay type: functional
[8] = Stability in mouse plasma in presence of PBS at 40 uM after 3 hrs; assay type: ADME, cell-free; conditions: read-out: Stability
[9] = tested on: UACC-62; experiment: Cytotoxicity against human UACC62 cells assessed cell growth; assay type: functional
[10] = tested on: CCRF-CEM; experiment: Cytotoxicity against human CCRF-CEM cells assessed cell growth; assay type: functional
[11] = tested on: Nucleic Acid; experiment: Displacement of ethidium bromide from DNA; assay type: nucleic-acid assay
[12] = tested on: HT-29; experiment: Cytotoxicity against human HT-29 cells assessed cell growth; assay type: functional
[13] = tested on: NCI-H322M; experiment: Cytotoxicity against human NCI-H322M cells assessed cell growth; assay type: functional
[14] = tested on: BT-549; experiment: Cytotoxicity against human BT549 cells assessed cell growth; assay type: functional
[15] = Unbound fraction in mouse plasma at 1 uM; assay type: ADME, cell-free
[16] = tested on: SW-620; experiment: Cytotoxicity against human SW620 cells assessed cell growth; assay type: functional
[17] = tested on: SK-OV-3; experiment: Cytotoxicity against human SKOV3 cells assessed cell growth; assay type: functional
[18] = Metabolic satbility in mouse liver microsomes assessed as compound remaining at 1 uM after 60 min in the presence of NADPH; assay type: ADME, Microsome; conditions: read-out: Stability
[19] = Stability in PBS and inorganic phosphate at 40 uM after 3 hrs; assay type: physicochemical; conditions: read-out: Stability
[20] = tested on: HCT-15; experiment: Cytotoxicity against human HCT15 cells assessed cell growth; assay type: functional
[21] = tested on: OVCAR-4; experiment: Cytotoxicity against human OVCAR4 cells assessed cell growth; assay type: functional
[22] = Solubility at pH 5; assay type: physicochemical; conditions: buffer
[23] = tested on: SNB-75; experiment: Cytotoxicity against human SNB75 cells assessed cell growth; assay type: functional
[24] = Metabolic stability in human liver microsomes assessed as compound metabolized at 1 uM in the presence of NADPH; assay type: ADME, Microsome; conditions: read-out: Activity
[25] = tested on: LOX IMVI; experiment: Cytotoxicity against human LOXIMVI cells assessed cell growth; assay type: functional
[26] = Permeability at 50 uM at pH 5 by PAMPA; assay type: ADME; conditions: read-out: permeability
[27] = tested on: EKVX; experiment: Cytotoxicity against human EKVX cells assessed cell growth; assay type: functional
[28] = tested on: PANC-1; experiment: Cell cycle arrest in human PANC1 cells assessed as accumulation of cells at G1 phase at <=46.5 after 24 hrs by propidium iodide staining method; assay type: functional, cell-based
Procedure, shortened: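 PANC-1 cells in RPMI 1640 with 10% FBS, HEPES, antibiotics, glutamine, pyruvate and glucose, at 37°C in 5% CO2, exposed to varying compound concentrations for 24 h alongside methanol vehicle and paclitaxel positive controls. Cells then ethanol-fixed and stained with 0.02 mg/mL propidium iodide plus 0.1 mg/mL RNase A. Flow cytometry collected 10,000 events per sample, and DNA histograms were modelled for phase distribution.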

[29] = tested on: DLD-1; experiment: Cytotoxicity against human DLD1 cells; assay type: functional, cell-based; procedure, shortened: as §1
[30] = tested on: IGROV-1; experiment: Cytotoxicity against human IGROV1 cells assessed cell growth; assay type: functional
[31] = species: Homo sapiens; experiment: Unbound fraction in human plasma at 10 uM
[32] = Solubility at pH 6.2; assay type: physicochemical; conditions: buffer
[33] = tested on: MOLT-4; experiment: Cytotoxicity against human MOLT4 cells assessed cell growth; assay type: functional
[34] = tested on: HOP-62; experiment: Cytotoxicity against human HOP62 cells assessed cell growth; assay type: functional
[35] = Solubility at pH 7.4; assay type: physicochemical; conditions: buffer
[36] = tested on: 786-0; experiment: Cytotoxicity against human 786-0 cells assessed cell growth; assay type: functional
[37] = tested on: TK-10; experiment: Cytotoxicity against human TK10 cells assessed cell growth; assay type: functional
[38] = tested on: SK-MEL-2; experiment: Cytotoxicity against human SK-MEL-2 cells assessed cell growth; assay type: functional
[39] = tested on: MIA PaCa-2; experiment: Cytotoxicity against human MIAPaCa2 cells; assay type: functional, cell-based; procedure, shortened: as §1
[40] = tested on: HL-60(TB); experiment: Cytotoxicity against human HL-60(TB) cells assessed cell growth; assay type: functional; procedure, shortened: as §1
[41] = tested on: OVCAR-5; experiment: Cytotoxicity against human OVCAR5 cells assessed cell growth; assay type: functional
[42] = tested on: SK-MEL-5; experiment: Cytotoxicity against human SK-MEL-5 cells assessed cell growth; assay type: functional
[43] = tested on: NCI/ADR-RES; experiment: Cytotoxicity against human NCI/ADR-RES cells; assay type: functional, cell-based; procedure, shortened: as §1
[44] = tested on: HCC 2998; experiment: Cytotoxicity against human HCC2998 cells assessed cell growth; assay type: functional
[45] = tested on: SK-MEL-28; experiment: Cytotoxicity against human SK-MEL-28 cells assessed cell growth; assay type: functional
[46] = Permeability at 50 uM at pH 7.4 by PAMPA; assay type: ADME; conditions: read-out: permeability

Question: With `CC(=O)N(C)CCc1cc(Br)c(OCCCNc2ncn(C)c3ncnc2-3)c(Br)c1` [APHROCALLISTIN] as the compound, how does the MIC [1] read?
Answer: 250 µg/mL (≈ 463 µM)

Question: And the Activity [2]?
Answer: 71.64%

Question: And the Activity [3]?
Answer: 88.97%

Question: What about the IC50 [4] of the same compound?
Answer: 76.1 µM

Question: And the IC50 [5]?
Answer: > 100 µM

Question: What about the remaining at 1 h, 1 µM [6] of the same compound?
Answer: 3.08%

Question: What about the Activity [7] of the same compound?
Answer: 97.87%

Question: What about the remaining at 3 h, 40 µM [8] of the same compound?
Answer: 96.3%

Question: What about the Activity [9] of the same compound?
Answer: 79.32%

Question: And the Activity [10]?
Answer: 80.24%

Question: And the Activity [11]?
Answer: inactive

Question: And the Activity [12]?
Answer: 88.11%

Question: And the Activity [13]?
Answer: 76.48%

Question: What about the Activity [14] of the same compound?
Answer: 56.49%

Question: And the fraction unbound at 1 µM [15]?
Answer: 0.15

Question: What about the Activity [16] of the same compound?
Answer: 89.87%

Question: And the Activity [17]?
Answer: 94.44%

Question: And the remaining at 1 h, 1 µM [18]?
Answer: 1.44%

Question: And the remaining at 3 h, 40 µM [19]?
Answer: 76.5%

Question: What about the Activity [20] of the same compound?
Answer: 99.13%

Question: And the Activity [21]?
Answer: 33.32%

Question: What about the solubility [22] of the same compound?
Answer: > 267 µg/mL

Question: What about the Activity [23] of the same compound?
Answer: 81.17%

Question: And the metabolised at 1 µM [24]?
Answer: 96.9%

Question: And the Activity [25]?
Answer: 55.23%

Question: And the Papp at 50 µM [26]?
Answer: 33 ×10⁻⁶ cm/s

Question: And the Activity [27]?
Answer: 45.38%

Question: And the Activity [28]?
Answer: Active

Question: And the IC50 [29]?
Answer: 7.5 µM

Question: What about the Activity [30] of the same compound?
Answer: 64.84%

Question: What about the fraction unbound at 10 µM [31] of the same compound?
Answer: 0.103

Question: And the solubility [32]?
Answer: > 267 µg/mL

Question: What about the Activity [33] of the same compound?
Answer: 50.93%

Question: What about the Activity [34] of the same compound?
Answer: 71.38%

Question: What about the solubility [35] of the same compound?
Answer: > 267 µg/mL

Question: And the Activity [36]?
Answer: 70.65%

Question: And the Activity [37]?
Answer: 89.47%

Question: What about the Activity [38] of the same compound?
Answer: 71.47%

Question: What about the IC50 [39] of the same compound?
Answer: 26.6 µM

Question: And the Activity [40]?
Answer: 39.94%

Question: And the Activity [41]?
Answer: 88.65%

Question: And the Activity [42]?
Answer: 20%

Question: And the IC50 [43]?
Answer: 34.3 µM

Question: And the Activity [44]?
Answer: 65.57%

Question: What about the Activity [45] of the same compound?
Answer: 84.58%

Question: And the Papp at 50 µM [46]?
Answer: 321 ×10⁻⁶ cm/s

— ChEMBL document CHEMBL1153772 (J Nat Prod, 2009)
